A short description of data set [1]: Cytotoxicity against human Caco2 cells assessed as cell viability at 1 uM after 5 hrs by MTT assay relative to control. Type of data set: cell-based. The settings on record: Caco-2 cells, read-out: Activity. In short, it runs like this: (§1)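 Caco-2 cells (passage 60−65) seeded at 1.14 × 10^5 cells/cm2, grown 24 h, then exposed in transport buffer (pH 7.4) to 1, 2, 3, 4, 5 and 10 μM for 5 h at 37 °C, 8% CO2. After a DPBS wash, MTT was added for 2 h. A 1% DMSO blank gave background. n = 18; ANOVA with Bonferroni test.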
On the technique in general: Tetrazolium assays rely on reduction of a dye to a coloured formazan, in cell work by metabolically active cells.

Data set [2] is described as follows: Cytotoxicity against human Caco2 cells assessed as cell viability at 2 uM after 5 hrs by MTT assay relative to control. Type of data set: cell-based. The settings on record: Caco-2 cells, read-out: Activity. In short, it runs like this:
as §1

A further data set relates to Caco-2. Put plainly: Cytotoxicity against human Caco2 cells assessed as reduction in cell viability after 5 hrs by MTT assay. The settings on record: caco-2, 5 h. Type of data set: cell-based. In short, it runs like this: as §1
Data set [3] can be described thus: Permeability from apical to basolateral side in human Caco2 cells assessed as drug recovery at 2 uM after 10 mins in absence of CES inhibitor BNPP by LC-MS method. The settings on record: Caco-2, read-out: Drug recovery. In kind it is ADME, cell-based. In short, it runs like this: (§2)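 Caco-2 monolayers grown 19−21 days on Transwell inserts. Pretreated 40 min at 37 °C with 200 μM BNPP in HBSS on both sides, or sham HBSS, then 40 min DMEM washout. Monolayers with TEER >250 Ω cm2 were dosed at 2 μM (1% DMSO) on the donor side; basolateral buffer had 4% FBS. Shaken at 37 °C. Buffer, cell and plastic extracts at 10, 60 and 120 min were measured by LC-MS for total recovery; mean(SD), n = 3.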

Data set [4] in a line: Permeability from apical to basolateral side in human Caco2 cells assessed as drug recovery at 2 uM after 60 mins in absence of CES inhibitor BNPP by LC-MS method. Type of data set: ADME, cell-based. The settings on record: Caco-2, read-out: Drug recovery. An outline of the steps:
as §2

Data set [5] is described as follows: Permeability from apical to basolateral side in human Caco2 cells assessed as drug recovery at 2 uM after 120 mins in absence of CES inhibitor BNPP by LC-MS method. In kind it is ADME, cell-based. The settings on record: Caco-2, read-out: Drug recovery. In short, it runs like this: as §2
(Caco-2 cells form a polarised layer with tight junctions and transporters.)

Data set [6] can be described thus: Permeability from apical to basolateral side in human Caco2 cells assessed as drug recovery at 2 uM after 10 mins in presence of CES inhibitor BNPP by LC-MS method. The settings on record: Caco-2, with BNPP (CES inhibitor), concentration not stated, read-out: Drug recovery. In kind it is ADME, cell-based. In short, it runs like this:
as §2

A short description of data set [7]: Permeability from apical to basolateral side in human Caco2 cells assessed as drug recovery at 2 uM after 60 mins in presence of CES inhibitor BNPP by LC-MS method. In kind it is ADME, cell-based. The settings on record: Caco-2, with BNPP (CES inhibitor), concentration not stated, read-out: Drug recovery. In short, it runs like this:
as §2

Data set [8] in a line: Permeability from apical to basolateral side in human Caco2 cells assessed as drug recovery at 2 uM after 120 mins in presence of CES inhibitor BNPP by LC-MS method. In kind it is ADME, cell-based. The settings on record: Caco-2, with BNPP (CES inhibitor), concentration not stated, read-out: Drug recovery. An outline of the steps:
as §2

Data set [9] is described as follows: Permeability from basolateral to apical side in human Caco2 cells assessed as drug recovery at 2 uM after 10 mins in absence of CES inhibitor BNPP by LC-MS method. Type of data set: ADME, cell-based. The settings on record: Caco-2, read-out: Drug recovery. An outline of the steps:
as §2

A short description of data set [10]: Permeability from basolateral to apical side in human Caco2 cells assessed as drug recovery at 2 uM after 60 mins in absence of CES inhibitor BNPP by LC-MS method. Type of data set: ADME, cell-based. The settings on record: Caco-2, read-out: Drug recovery. An outline of the steps:
as §2

Data set [11] is described as follows: Permeability from basolateral to apical side in human Caco2 cells assessed as drug recovery at 2 uM after 120 mins in absence of CES inhibitor BNPP by LC-MS method. The settings on record: Caco-2, read-out: Drug recovery. In kind it is ADME, cell-based. An outline of the steps: as §2
Data set [12] can be described thus: Permeability from basolateral to apical side in human Caco2 cells assessed as drug recovery at 2 uM after 10 mins in presence of CES inhibitor BNPP by LC-MS method. In kind it is ADME, cell-based. The settings on record: Caco-2, with BNPP (CES inhibitor), concentration not stated, read-out: Drug recovery. In short, it runs like this: as §2
The nature of data set [13]: Permeability from basolateral to apical side in human Caco2 cells assessed as drug recovery at 2 uM after 60 mins in presence of CES inhibitor BNPP by LC-MS method. The settings on record: Caco-2, with BNPP (CES inhibitor), concentration not stated, read-out: Drug recovery. Type of data set: ADME, cell-based. An outline of the steps: as §2
Data set [14] can be described thus: Permeability from basolateral to apical side in human Caco2 cells assessed as drug recovery at 2 uM after 120 mins in presence of CES inhibitor BNPP by LC-MS method. In kind it is ADME, cell-based. The settings on record: Caco-2, with BNPP (CES inhibitor), concentration not stated, read-out: Drug recovery. In short, it runs like this:
as §2

In data set [15] the target is T1, CE2 (cocaine esterase) (Homo sapiens, UniProt O00748).
T1 sequence (O00748 whole entry): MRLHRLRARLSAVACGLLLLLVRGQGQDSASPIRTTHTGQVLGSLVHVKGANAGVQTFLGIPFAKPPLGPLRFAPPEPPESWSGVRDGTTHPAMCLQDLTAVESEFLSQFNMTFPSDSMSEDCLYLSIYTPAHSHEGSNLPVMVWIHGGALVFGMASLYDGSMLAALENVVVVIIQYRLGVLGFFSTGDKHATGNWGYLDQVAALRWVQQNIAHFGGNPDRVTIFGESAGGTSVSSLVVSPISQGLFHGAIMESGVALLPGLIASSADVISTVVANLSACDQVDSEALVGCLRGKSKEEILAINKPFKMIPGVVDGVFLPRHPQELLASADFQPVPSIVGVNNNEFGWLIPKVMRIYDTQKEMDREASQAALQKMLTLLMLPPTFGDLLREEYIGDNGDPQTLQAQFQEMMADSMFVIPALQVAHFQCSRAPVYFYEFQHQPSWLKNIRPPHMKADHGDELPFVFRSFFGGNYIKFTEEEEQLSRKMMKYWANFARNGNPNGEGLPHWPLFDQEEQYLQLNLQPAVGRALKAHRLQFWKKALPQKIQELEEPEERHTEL
Put plainly: Drug metabolism assessed as human CE2-mediated compound hydrolysis at 1 uM incubated for 30 mins measured every 5 mins by LC-MS analysis. In kind it is ADME. The settings on record: human CE2 enzyme, read-out: Drug metabolism. In short, it runs like this: (§3)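 Purified human hCE2 (0.2 μg/mL) in 90 mM KH2PO4, 40 mM KCl, pH 7.3, preincubated 5 min at 37 °C. Reaction started with 1 μM substrate (0.1% DMSO final) and sampled every 5 min to 30 min, in triplicate. Quenched with ice-cold acetonitrile and quantified by LC-MS (SIM, m/z 555 Na adduct). Half-life = ln 2 / slope of ln % remaining versus time.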

Data set [16] has as its target T1, CE2 (cocaine esterase). Put plainly: Drug metabolism assessed as human CE2-mediated compound hydrolysis by measuring compound half life at 1 uM incubated for 30 mins by LC-MS analysis. The settings on record: human CE2 enzyme. In kind it is ADME. In short, it runs like this:
as §3

The next data set deals with T2, Cocaine esterase (Homo sapiens, UniProt O00748).
T2 sequence (O00748 whole entry): T1 sequence (O00748 whole entry)
The experiment in a line: Drug metabolism assessed as human CE2-mediated compound hydrolysis by measuring specific activity of enzyme per mg of protein at 1 uM incubated for 30 mins. Type of data set: ADME. The settings on record: 0.5 h. An outline of the steps:
as §3

From ChEMBL document CHEMBL4477182, “Evaluation of the Intestinal Absorption Mechanism of Casearin X in Caco-2 Cells with Modified Carboxylesterase Activity” (J Nat Prod, 2016) come the findings set out here.

As for `C=C/C(C)=C\C[C@]1(C)[C@H](C)C[C@H](O)[C@@]23C(=C[C@H](OC(=O)CCC)C[C@@H]12)[C@@H](OC(=O)CCC)O[C@H]3OC(C)=O`, the viability at 5 h, 1 µM in [1] came to 98.9%. Also, in data set [2], the viability at 5 h, 2 µM turned out to be 97.9%. In addition, the Activity entry in the data set on Caco-2 was “Dose-dependent effect”. Also, the recovery at 10 min, 2 µM in [3] amounted to 68.4%; in data set [6] it was 85.4%; in [9] it was 74.4%; in [12] it was 93.9%. Further, the recovery at 1 h, 2 µM in [4] amounted to 33.3%; in data set [7], 87.2%; in data set [10], 46.5%; in [13] it was 89.3%. The recovery at 2 h, 2 µM in [5] came to 12%; in [8], 87.4%; in [11], 27.6%; in data set [14], 92.9%. Moreover, the metabolised at 0.5 h, 1 µM at CE2 (cocaine esterase) [15] came out at 30%. For the same compound, at CE2 (cocaine esterase) [16], the half-life at 1 µM worked out at 49.5 min. Also, the Drug metabolism on Cocaine esterase is 55.8 pmol/min.

For orientation: half-life means the time in which the quantity being followed falls by half.
